# According to ChEMBL document CHEMBL4130343, “Design, synthesis, and evaluation of benzofuran derivatives as novel anti-pancreatic carcinoma agents via interfering the hypoxia environment by targeting HIF-1α pathway” (Eur J Med Chem, 2017):
# System: PANC-1
# Test: Antiproliferative activity against human PANC1 cells after 48 hrs by MTT assay
# Format: functional, cell-based
# Details: PANC-1, 48 h
# Summary of the method: (§1)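 Cells were seeded at 5×10^5 cells/mL overnight and exposed to graded compound concentrations for 48 h. MTT (5 mg/mL stock) was added for 4 h at 37 °C, and formazan was dissolved in DMSO. Absorbance was read at 570 nm. IC₅₀ was fitted from the curves; values are mean ± SD, n = 3.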
row,Structure (SMILES),IC50
1,CNCCNC(=O)c1oc2ccc(N(Cc3ccc(Br)cc3)S(=O)(=O)c3ccc(Br)cc3)cc2c1C,2.49 µM
2,Cc1c(C(=O)NCC(O)CO)oc2ccc(N(Cc3ccc(Br)cc3)S(=O)(=O)c3ccc(Br)cc3)cc12 (stereo unspecified),29.3 µM
3,CN(C)CCNC(=O)c1nc2cc(N(Cc3ccc(Br)cc3)S(=O)(=O)c3ccc(Br)cc3)ccc2o1,13.6 µM
4,Cc1c(C(=O)N2CCNCC2)oc2ccc(N(Cc3ccc(Br)cc3)S(=O)(=O)c3ccc(Br)cc3)cc12,8.38 µM
5,CCN(CC)CCNC(=O)c1[nH]c2ccc(N(Cc3ccc(Br)cc3)S(=O)(=O)c3ccc(Br)cc3)cc2c1C,10.5 µM
6,Cc1c(C(=O)OCCCN(C)C)oc2ccc(N(Cc3ccc(Br)cc3)S(=O)(=O)c3ccc(Br)cc3)cc12,24.6 µM
7,Cc1c(C(=O)N2CCN(C)CC2)oc2ccc(N(Cc3ccc(Br)cc3)S(=O)(=O)c3ccc(Br)cc3)cc12,> 40 µM
8,CCN(CC)CCNC(=O)c1nc2cc(N(Cc3ccc(Br)cc3)S(=O)(=O)c3ccc(Br)cc3)ccc2o1,12.6 µM
9,Cc1c(C(=O)NC2CCN(C)CC2)sc2ccc(N(Cc3ccc(Br)cc3)S(=O)(=O)c3ccc(Br)cc3)cc12,5.2 µM
10,Cc1c(C(=O)NCCN(C)C)oc2ccc(N(Cc3ccc(Br)cc3)S(=O)(=O)c3ccc(Br)cc3)cc12,5.94 µM
11,CN1CCC(NC(=O)c2nc3cc(N(Cc4ccc(Br)cc4)S(=O)(=O)c4ccc(Br)cc4)ccc3o2)CC1,5.91 µM
12,Cc1c(C(=O)NCCS(C)(=O)=O)oc2ccc(N(Cc3ccc(Br)cc3)S(=O)(=O)c3ccc(Br)cc3)cc12,> 40 µM
13,CCN(CC)CCNC(=O)c1sc2ccc(N(Cc3ccc(Br)cc3)S(=O)(=O)c3ccc(Br)cc3)cc2c1C,7.65 µM
14,Cc1ccc(NC(=O)c2oc3ccc(N(Cc4ccc(Br)cc4)S(=O)(=O)c4ccc(Br)cc4)cc3c2C)nc1,> 40 µM
15,Cc1c(C(=O)NCCN2CCCCC2)oc2ccc(N(Cc3ccc(Br)cc3)S(=O)(=O)c3ccc(Br)cc3)cc12,6.94 µM

# System: BXPC-3
# Test: Antiproliferative activity against human BxPC3 cells after 48 hrs by MTT assay
# Format: functional, cell-based
# Details: BXPC-3, 48 h
# Summary of the method: as §1
row,Structure (SMILES),IC50
1,CNCCNC(=O)c1oc2ccc(N(Cc3ccc(Br)cc3)S(=O)(=O)c3ccc(Br)cc3)cc2c1C,5.13 µM
2,Cc1c(C(=O)NCC(O)CO)oc2ccc(N(Cc3ccc(Br)cc3)S(=O)(=O)c3ccc(Br)cc3)cc12 (stereo unspecified),27.6 µM
3,CN(C)CCNC(=O)c1nc2cc(N(Cc3ccc(Br)cc3)S(=O)(=O)c3ccc(Br)cc3)ccc2o1,13.7 µM
4,Cc1c(C(=O)N2CCNCC2)oc2ccc(N(Cc3ccc(Br)cc3)S(=O)(=O)c3ccc(Br)cc3)cc12,19.6 µM
5,CCN(CC)CCNC(=O)c1[nH]c2ccc(N(Cc3ccc(Br)cc3)S(=O)(=O)c3ccc(Br)cc3)cc2c1C,17.4 µM
6,Cc1c(C(=O)OCCCN(C)C)oc2ccc(N(Cc3ccc(Br)cc3)S(=O)(=O)c3ccc(Br)cc3)cc12,24.2 µM
7,Cc1c(C(=O)N2CCN(C)CC2)oc2ccc(N(Cc3ccc(Br)cc3)S(=O)(=O)c3ccc(Br)cc3)cc12,> 40 µM
8,CCN(CC)CCNC(=O)c1nc2cc(N(Cc3ccc(Br)cc3)S(=O)(=O)c3ccc(Br)cc3)ccc2o1,16.3 µM
9,Cc1c(C(=O)NC2CCN(C)CC2)sc2ccc(N(Cc3ccc(Br)cc3)S(=O)(=O)c3ccc(Br)cc3)cc12,7.1 µM
10,Cc1c(C(=O)NCCN(C)C)oc2ccc(N(Cc3ccc(Br)cc3)S(=O)(=O)c3ccc(Br)cc3)cc12,4.79 µM
11,CN1CCC(NC(=O)c2nc3cc(N(Cc4ccc(Br)cc4)S(=O)(=O)c4ccc(Br)cc4)ccc3o2)CC1,10.2 µM
12,Cc1c(C(=O)NCCS(C)(=O)=O)oc2ccc(N(Cc3ccc(Br)cc3)S(=O)(=O)c3ccc(Br)cc3)cc12,> 40 µM
13,CCN(CC)CCNC(=O)c1sc2ccc(N(Cc3ccc(Br)cc3)S(=O)(=O)c3ccc(Br)cc3)cc2c1C,7.88 µM
14,Cc1ccc(NC(=O)c2oc3ccc(N(Cc4ccc(Br)cc4)S(=O)(=O)c4ccc(Br)cc4)cc3c2C)nc1,> 40 µM
15,Cc1c(C(=O)NCCN2CCCCC2)oc2ccc(N(Cc3ccc(Br)cc3)S(=O)(=O)c3ccc(Br)cc3)cc12,3.71 µM

# System: HCT-116
# Test: Antiproliferative activity against human HCT116 cells after 48 hrs by MTT assay
# Format: functional, cell-based
# Details: HCT-116, 48 h
# Summary of the method: as §1
row,Structure (SMILES),IC50
1,CNCCNC(=O)c1oc2ccc(N(Cc3ccc(Br)cc3)S(=O)(=O)c3ccc(Br)cc3)cc2c1C,2.44 µM
2,Cc1c(C(=O)NCC(O)CO)oc2ccc(N(Cc3ccc(Br)cc3)S(=O)(=O)c3ccc(Br)cc3)cc12 (stereo unspecified),27.8 µM
3,CN(C)CCNC(=O)c1nc2cc(N(Cc3ccc(Br)cc3)S(=O)(=O)c3ccc(Br)cc3)ccc2o1,14.3 µM
4,Cc1c(C(=O)N2CCNCC2)oc2ccc(N(Cc3ccc(Br)cc3)S(=O)(=O)c3ccc(Br)cc3)cc12,3 µM
5,CCN(CC)CCNC(=O)c1[nH]c2ccc(N(Cc3ccc(Br)cc3)S(=O)(=O)c3ccc(Br)cc3)cc2c1C,15.8 µM
6,Cc1c(C(=O)OCCCN(C)C)oc2ccc(N(Cc3ccc(Br)cc3)S(=O)(=O)c3ccc(Br)cc3)cc12,11.2 µM
7,Cc1c(C(=O)N2CCN(C)CC2)oc2ccc(N(Cc3ccc(Br)cc3)S(=O)(=O)c3ccc(Br)cc3)cc12,8.55 µM
8,CCN(CC)CCNC(=O)c1nc2cc(N(Cc3ccc(Br)cc3)S(=O)(=O)c3ccc(Br)cc3)ccc2o1,14.3 µM
9,Cc1c(C(=O)NC2CCN(C)CC2)sc2ccc(N(Cc3ccc(Br)cc3)S(=O)(=O)c3ccc(Br)cc3)cc12,10.1 µM
10,Cc1c(C(=O)NCCN(C)C)oc2ccc(N(Cc3ccc(Br)cc3)S(=O)(=O)c3ccc(Br)cc3)cc12,3.64 µM
11,CN1CCC(NC(=O)c2nc3cc(N(Cc4ccc(Br)cc4)S(=O)(=O)c4ccc(Br)cc4)ccc3o2)CC1,7.32 µM
12,Cc1c(C(=O)NCCS(C)(=O)=O)oc2ccc(N(Cc3ccc(Br)cc3)S(=O)(=O)c3ccc(Br)cc3)cc12,> 40 µM
13,CCN(CC)CCNC(=O)c1sc2ccc(N(Cc3ccc(Br)cc3)S(=O)(=O)c3ccc(Br)cc3)cc2c1C,10.9 µM
14,Cc1ccc(NC(=O)c2oc3ccc(N(Cc4ccc(Br)cc4)S(=O)(=O)c4ccc(Br)cc4)cc3c2C)nc1,> 40 µM
15,Cc1c(C(=O)NCCN2CCCCC2)oc2ccc(N(Cc3ccc(Br)cc3)S(=O)(=O)c3ccc(Br)cc3)cc12,2.23 µM

# System: HCT-116
# Test: Antiproliferative activity against p53-deficient human HCT116 cells after 48 hrs by MTT assay
# Format: functional, cell-based
# Details: HCT-116, 48 h
# Summary of the method: as §1
row,Structure (SMILES),IC50
1,CNCCNC(=O)c1oc2ccc(N(Cc3ccc(Br)cc3)S(=O)(=O)c3ccc(Br)cc3)cc2c1C,2.37 µM
2,Cc1c(C(=O)NCC(O)CO)oc2ccc(N(Cc3ccc(Br)cc3)S(=O)(=O)c3ccc(Br)cc3)cc12 (stereo unspecified),11.5 µM
3,Cc1c(C(=O)N2CCNCC2)oc2ccc(N(Cc3ccc(Br)cc3)S(=O)(=O)c3ccc(Br)cc3)cc12,3.3 µM
4,Cc1c(C(=O)OCCCN(C)C)oc2ccc(N(Cc3ccc(Br)cc3)S(=O)(=O)c3ccc(Br)cc3)cc12,7.05 µM
5,Cc1c(C(=O)N2CCN(C)CC2)oc2ccc(N(Cc3ccc(Br)cc3)S(=O)(=O)c3ccc(Br)cc3)cc12,5.47 µM
6,Cc1c(C(=O)NCCN(C)C)oc2ccc(N(Cc3ccc(Br)cc3)S(=O)(=O)c3ccc(Br)cc3)cc12,1.2 µM
7,Cc1c(C(=O)NCCS(C)(=O)=O)oc2ccc(N(Cc3ccc(Br)cc3)S(=O)(=O)c3ccc(Br)cc3)cc12,> 40 µM
8,Cc1ccc(NC(=O)c2oc3ccc(N(Cc4ccc(Br)cc4)S(=O)(=O)c4ccc(Br)cc4)cc3c2C)nc1,> 40 µM
9,Cc1c(C(=O)NCCN2CCCCC2)oc2ccc(N(Cc3ccc(Br)cc3)S(=O)(=O)c3ccc(Br)cc3)cc12,2.84 µM

# System: MCF7
# Test: Antiproliferative activity against human MCF7 cells after 48 hrs by MTT assay
# Format: functional, cell-based
# Details: MCF7, 48 h
# Summary of the method: as §1
row,Structure (SMILES),IC50
1,CNCCNC(=O)c1oc2ccc(N(Cc3ccc(Br)cc3)S(=O)(=O)c3ccc(Br)cc3)cc2c1C,4.37 µM
2,Cc1c(C(=O)NCC(O)CO)oc2ccc(N(Cc3ccc(Br)cc3)S(=O)(=O)c3ccc(Br)cc3)cc12 (stereo unspecified),36.5 µM
3,Cc1c(C(=O)N2CCNCC2)oc2ccc(N(Cc3ccc(Br)cc3)S(=O)(=O)c3ccc(Br)cc3)cc12,9.72 µM
4,Cc1c(C(=O)OCCCN(C)C)oc2ccc(N(Cc3ccc(Br)cc3)S(=O)(=O)c3ccc(Br)cc3)cc12,39.7 µM
5,Cc1c(C(=O)N2CCN(C)CC2)oc2ccc(N(Cc3ccc(Br)cc3)S(=O)(=O)c3ccc(Br)cc3)cc12,> 40 µM
6,Cc1c(C(=O)NCCN(C)C)oc2ccc(N(Cc3ccc(Br)cc3)S(=O)(=O)c3ccc(Br)cc3)cc12,3.66 µM
7,Cc1c(C(=O)NCCS(C)(=O)=O)oc2ccc(N(Cc3ccc(Br)cc3)S(=O)(=O)c3ccc(Br)cc3)cc12,> 40 µM
8,Cc1ccc(NC(=O)c2oc3ccc(N(Cc4ccc(Br)cc4)S(=O)(=O)c4ccc(Br)cc4)cc3c2C)nc1,> 40 µM
9,Cc1c(C(=O)NCCN2CCCCC2)oc2ccc(N(Cc3ccc(Br)cc3)S(=O)(=O)c3ccc(Br)cc3)cc12,3.36 µM

# System: A549
# Test: Antiproliferative activity against human A549 cells after 48 hrs by MTT assay
# Format: functional, cell-based
# Details: A549, 48 h
# Summary of the method: as §1
row,Structure (SMILES),IC50
1,CNCCNC(=O)c1oc2ccc(N(Cc3ccc(Br)cc3)S(=O)(=O)c3ccc(Br)cc3)cc2c1C,3.08 µM
2,Cc1c(C(=O)NCC(O)CO)oc2ccc(N(Cc3ccc(Br)cc3)S(=O)(=O)c3ccc(Br)cc3)cc12 (stereo unspecified),30.5 µM
3,Cc1c(C(=O)N2CCNCC2)oc2ccc(N(Cc3ccc(Br)cc3)S(=O)(=O)c3ccc(Br)cc3)cc12,8.68 µM
4,Cc1c(C(=O)OCCCN(C)C)oc2ccc(N(Cc3ccc(Br)cc3)S(=O)(=O)c3ccc(Br)cc3)cc12,> 40 µM
5,Cc1c(C(=O)N2CCN(C)CC2)oc2ccc(N(Cc3ccc(Br)cc3)S(=O)(=O)c3ccc(Br)cc3)cc12,22.3 µM
6,Cc1c(C(=O)NCCN(C)C)oc2ccc(N(Cc3ccc(Br)cc3)S(=O)(=O)c3ccc(Br)cc3)cc12,5.4 µM
7,Cc1c(C(=O)NCCS(C)(=O)=O)oc2ccc(N(Cc3ccc(Br)cc3)S(=O)(=O)c3ccc(Br)cc3)cc12,> 40 µM
8,Cc1ccc(NC(=O)c2oc3ccc(N(Cc4ccc(Br)cc4)S(=O)(=O)c4ccc(Br)cc4)cc3c2C)nc1,> 40 µM
9,Cc1c(C(=O)NCCN2CCCCC2)oc2ccc(N(Cc3ccc(Br)cc3)S(=O)(=O)c3ccc(Br)cc3)cc12,5.17 µM

# System: MDA-MB-231
# Test: Antiproliferative activity against human MDA-MB-231 cells after 48 hrs by MTT assay
# Format: functional, cell-based
# Details: MDA-MB-231, 48 h
# Summary of the method: as §1
row,Structure (SMILES),IC50
1,CNCCNC(=O)c1oc2ccc(N(Cc3ccc(Br)cc3)S(=O)(=O)c3ccc(Br)cc3)cc2c1C,7.96 µM
2,Cc1c(C(=O)NCC(O)CO)oc2ccc(N(Cc3ccc(Br)cc3)S(=O)(=O)c3ccc(Br)cc3)cc12 (stereo unspecified),16.5 µM
3,Cc1c(C(=O)N2CCNCC2)oc2ccc(N(Cc3ccc(Br)cc3)S(=O)(=O)c3ccc(Br)cc3)cc12,9.04 µM
4,Cc1c(C(=O)OCCCN(C)C)oc2ccc(N(Cc3ccc(Br)cc3)S(=O)(=O)c3ccc(Br)cc3)cc12,28.6 µM
5,Cc1c(C(=O)N2CCN(C)CC2)oc2ccc(N(Cc3ccc(Br)cc3)S(=O)(=O)c3ccc(Br)cc3)cc12,> 40 µM
6,Cc1c(C(=O)NCCN(C)C)oc2ccc(N(Cc3ccc(Br)cc3)S(=O)(=O)c3ccc(Br)cc3)cc12,8.24 µM
7,Cc1c(C(=O)NCCS(C)(=O)=O)oc2ccc(N(Cc3ccc(Br)cc3)S(=O)(=O)c3ccc(Br)cc3)cc12,> 40 µM
8,Cc1ccc(NC(=O)c2oc3ccc(N(Cc4ccc(Br)cc4)S(=O)(=O)c4ccc(Br)cc4)cc3c2C)nc1,> 40 µM
9,Cc1c(C(=O)NCCN2CCCCC2)oc2ccc(N(Cc3ccc(Br)cc3)S(=O)(=O)c3ccc(Br)cc3)cc12,9.26 µM
